The source of these data is ChEMBL document CHEMBL1156809, “Synthesis and anticonvulsant activities of (R)-N-(4'-substituted)benzyl 2-acetamido-3-methoxypropionamides” (J Med Chem, 2010).

The TD50 is the dose at which the toxic effect under study appears in half of the subjects. The ED50 is the dose that gives a 50% effect, or the effect in half of the subjects.

Activity calls are given as the source filed them. The calls are words filed in the database; no cut-off is given here. A value given as a limit tells only on which side of the number the result lay.

Data set [1] concerns Rattus norvegicus. The data set is described as follows: Anticonvulsant activity against in ip dosed albino Sprague-Dawley rat hippocampal kindled seizure model assessed as after-discharge duration after 0.5 hrs. It is filed as functional, Hippocampus. Put shortly: (§1)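 Rats were given compounds intraperitoneally in the rapid hippocampal kindling model under the NINDS ASP. Racine seizure score and after-discharge duration (sec) were recorded before and after dosing. Where determined, ED50 (mg/kg) is given with an interval.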

For data set [2], the system named is Mus musculus. Nature of the data set: Anticonvulsant activity against subcutaneous metrazole-induced seizures in albino CF1 mouse at 300 mg/kg, ip after 0.5 hrs. Type of data set: functional, organism-based. Set-up: dose 300 mg/kg. Put shortly: (§2)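 Subcutaneous Metrazol seizure test under the NINDS ASP, using ip dosing to mice, typically at 300 mg/kg. Protection was assessed at 0.5 and 4 h.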

The subject of data set [3] is Rattus norvegicus. Nature of the data set: Protective index, ratio of TD50 for po dosed albino Sprague-Dawley rat to ED50 for po dosed albino Sprague-Dawley rat. It is filed as functional. Put shortly: (§3)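 Protective index was calculated as TD50/ED50 for the same species and route: mouse ip (rotorod TD50, MES ED50) and rat po.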
Data set [4] relates to Rattus norvegicus. The data set is described as follows: Anticonvulsant activity against subcutaneous metrazole-induced seizures in albino Sprague-Dawley rat at 300 mg/kg, ip after 4 hrs. Type of data set: functional, organism-based. More on the design: dose 300 mg/kg.
The test system of data set [5] is Rattus norvegicus. Nature of the data set: Anticonvulsant activity against subcutaneous metrazole-induced seizures in albino Sprague-Dawley rat at 300 mg/kg, ip after 0.5 hrs. It is filed as functional, organism-based. More on the design: dose 300 mg/kg.
In data set [6] the test system is Mus musculus. Nature of the data set: Protective index, ratio of TD50 for ip dosed albino CF1 mouse to ED50 for ip dosed albino CF1 mouse. Type of data set: functional. Put shortly: as §3
The nature of data set [7]: Neurological toxicity in ip dosed albino CF1 mouse assessed as neurological impairment by rotarod test. It is filed as organism-based. Conditions: in vivo. Put shortly:
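Neurological impairment was measured with the rotorod test in mice dosed intraperitoneally. The median dose (TD50, mg/kg) was determined only for compounds with significant MES activity.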
(In general: Falling from the rotarod earlier than controls is read as motor impairment.)

Data set [8] deals with Mus musculus. Nature of the data set: Anticonvulsant activity against subcutaneous metrazole-induced seizures in albino CF1 mouse at 300 mg/kg, ip after 4 hrs. Type of data set: functional, organism-based. Set-up: dose 300 mg/kg. Put shortly: as §2
Data set [9] relates to Rattus norvegicus. Nature of the data set: Anticonvulsant activity in po dosed albino Sprague-Dawley rat seizure model assessed as protection against hind limb extension by MES test. Type of data set: functional. The conditions noted are these: Hindlimb. Put shortly:
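MES seizure protection was tested in Sprague Dawley rats dosed orally, through the NINDS ASP. The ED50 is expressed in mg/kg.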

In data set [10] the test system is Mus musculus. Nature of the data set: Anticonvulsant activity in ip dosed albino CF1 mouse seizure model assessed as protection against hind limb extension by MES test. Type of data set: functional. Conditions: albino CF1, Hindlimb. Put shortly: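 Maximal electroshock seizure test run by the NINDS ASP (Stables and Kupferberg procedures). Compounds were given intraperitoneally to mice, and the ED50 for seizure protection is reported in mg/kg.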

The subject of data set [11] is Rattus norvegicus. The data set is described as follows: Anticonvulsant activity against in ip dosed albino Sprague-Dawley rat hippocampal kindled seizure model assessed as decrease in seizures after 0.5 hrs. It is filed as functional. The conditions noted are these: Hippocampus. Put shortly: as §1
The nature of data set [12]: Behavioral toxicity in po dosed albino Sprague-Dawley rat. It is filed as organism-based. Conditions: in vivo. Put shortly: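 Behavioral toxicity was recorded as observed effects in rats after oral administration, within the NINDS ASP screen.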

`C=Cc1ccc(CNC(=O)[C@@H](COC)NC(C)=O)cc1`: the Time in the data set with Rattus norvegicus [1] was determined as 0 s. For the same compound, the result with Mus musculus [2], in the data set on Rattus norvegicus [4], with Rattus norvegicus [5] and with Mus musculus [8] was inactive. For the same compound, the results for the PI in the data set with Rattus norvegicus [3] and in the data set on Mus musculus [6] were greater than 20 and 4.6, respectively. The TD50 in [7] was determined as 16 mg/kg. Also, the median effective dose (ED50) in the data set with Rattus norvegicus [9] is 7.6 mg/kg; in the data set on Mus musculus [10], 3.5 mg/kg.
For the compound `COC[C@@H](NC(C)=O)C(=O)NCc1ccc(N=[N+]=[N-])cc1`, in the data set with Rattus norvegicus [1], the Time was 0 s. Further, the outcome in the data set with Mus musculus [2], with Rattus norvegicus [4], with Rattus norvegicus [5] and in the data set with Mus musculus [8] was inactive. For the same compound, the PI with Rattus norvegicus [3] is greater than 64. Besides, the ED50 came to 6 mg/kg in the data set on Rattus norvegicus [11] and 8.4 mg/kg in the data set with Mus musculus [10]. In data set [12], this compound registered a TD50 greater than 250 mg/kg.
Regarding `COC[C@@H](NC(C)=O)C(=O)NCc1ccc(I)cc1`, the Time with Rattus norvegicus [1] was determined as 0 s. The outcome in the data set on Mus musculus [2], with Rattus norvegicus [4], in the data set with Rattus norvegicus [5] and with Mus musculus [8] was inactive. Further, the PI with Rattus norvegicus [3] is on record as greater than 43; in the data set on Mus musculus [6], 2.6. The TD50 in data set [7] is 41 mg/kg; in data set [12] it was greater than 500 mg/kg. Moreover, the ED50 was 12 mg/kg in the data set with Rattus norvegicus [11], 12 mg/kg with Rattus norvegicus [9] and 16 mg/kg in the data set on Mus musculus [10].
Take `COC[C@@H](NC(C)=O)C(=O)NCc1ccc(Cl)cc1`: the Time with Rattus norvegicus [1] came out at 2 s. Besides, the result in the data set with Mus musculus [2], in the data set on Rattus norvegicus [4], with Rattus norvegicus [5] and with Mus musculus [8] was inactive. Moreover, the PI in the data set with Rattus norvegicus [3] is reported as greater than 200; in the data set on Mus musculus [6], 5.6. Moreover, the TD50 in data set [7] was 28 mg/kg; in data set [12], greater than 200 mg/kg. The median effective dose (ED50) is 1 mg/kg in the data set on Rattus norvegicus [9] and 5 mg/kg in the data set with Mus musculus [10].
For `COCc1ccc(CNC(=O)[C@@H](COC)NC(C)=O)cc1`, in the data set on Rattus norvegicus [1], the Time turned out to be 12 s. The result in the data set on Mus musculus [2], with Rattus norvegicus [4], in the data set with Rattus norvegicus [5] and in the data set with Mus musculus [8] was inactive. Besides, the PI in the data set on Rattus norvegicus [3] is on record as greater than 11; in the data set on Mus musculus [6], 2.3. Besides, the ED50 turned out to be 87 mg/kg with Rattus norvegicus [11] and 73 mg/kg in the data set on Mus musculus [10]. This compound came in with a TD50 in data set [12] greater than 500 mg/kg.
Turning to `COCCCc1ccc(CNC(=O)[C@@H](COC)NC(C)=O)cc1`, the Time in the data set on Rattus norvegicus [1] amounted to 21 s. Besides, the result in the data set on Mus musculus [2], with Rattus norvegicus [4], in the data set with Rattus norvegicus [5] and with Mus musculus [8] was inactive. Also, the values for the PI in the data set on Rattus norvegicus [3] and in the data set with Mus musculus [6] were greater than 32 and 3.1, respectively. Besides, the TD50 in data set [7] is 62 mg/kg; in [12], greater than 500 mg/kg. Also, the ED50 in the data set on Mus musculus [10] is 20 mg/kg.
Take `CCCC(CCC)C(=O)[O-].[Na+]` [VALPROATE SODIUM]: the result in the data set with Mus musculus [2], with Rattus norvegicus [4], in the data set with Rattus norvegicus [5] and with Mus musculus [8] was inactive. Besides, the ED50 with Rattus norvegicus [11] was found to be 210 mg/kg; with Mus musculus [10], 270 mg/kg.
